Measured values as given in ChEMBL document CHEMBL3352269, “Discovery of 2-Pyridylpyrimidines as the First Orally Bioavailable GPR39 Agonists” (ACS Med Chem Lett, 2014).
Activity calls are given as the source filed them. No cut-off for these calls is given here.

Assays:
[1] = biological target: T1, G-protein coupled receptor 39 (Homo sapiens, UniProt O43194); assay: Agonist activity at human GPR39 expressed in HEK293 cells by IP1 assay; type: functional, cell-based
T1 sequence (O43194 whole entry): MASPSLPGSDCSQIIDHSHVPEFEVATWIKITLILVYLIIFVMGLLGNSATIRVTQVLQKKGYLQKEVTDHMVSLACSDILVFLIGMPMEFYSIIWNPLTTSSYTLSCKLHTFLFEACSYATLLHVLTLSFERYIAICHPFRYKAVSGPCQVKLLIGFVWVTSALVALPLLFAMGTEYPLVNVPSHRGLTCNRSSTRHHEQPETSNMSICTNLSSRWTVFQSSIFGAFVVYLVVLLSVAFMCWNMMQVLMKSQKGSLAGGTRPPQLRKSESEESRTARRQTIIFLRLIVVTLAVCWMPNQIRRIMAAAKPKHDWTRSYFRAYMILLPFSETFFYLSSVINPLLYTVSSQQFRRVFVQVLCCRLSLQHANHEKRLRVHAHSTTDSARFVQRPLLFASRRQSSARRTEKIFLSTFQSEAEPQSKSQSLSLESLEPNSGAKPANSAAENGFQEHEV
Outline: (§1)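 Gαq signalling read as inositol-1-phosphate (IP1) accumulation in HEK293 cells overexpressing human, mouse or rat GPR39. EC50 taken from an 11-point dose–response curve run in triplicate. Replicates range from 1 to 4, with standard deviation where available.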

[2] = biological target: T2, G-protein coupled receptor 39 (Mus musculus, UniProt Q5U431); assay: Agonist activity at mouse GPR39 expressed in HEK293 cells by IP1 assay; type: functional, cell-based; outline: as §1
T2 sequence (Q5U431 whole entry): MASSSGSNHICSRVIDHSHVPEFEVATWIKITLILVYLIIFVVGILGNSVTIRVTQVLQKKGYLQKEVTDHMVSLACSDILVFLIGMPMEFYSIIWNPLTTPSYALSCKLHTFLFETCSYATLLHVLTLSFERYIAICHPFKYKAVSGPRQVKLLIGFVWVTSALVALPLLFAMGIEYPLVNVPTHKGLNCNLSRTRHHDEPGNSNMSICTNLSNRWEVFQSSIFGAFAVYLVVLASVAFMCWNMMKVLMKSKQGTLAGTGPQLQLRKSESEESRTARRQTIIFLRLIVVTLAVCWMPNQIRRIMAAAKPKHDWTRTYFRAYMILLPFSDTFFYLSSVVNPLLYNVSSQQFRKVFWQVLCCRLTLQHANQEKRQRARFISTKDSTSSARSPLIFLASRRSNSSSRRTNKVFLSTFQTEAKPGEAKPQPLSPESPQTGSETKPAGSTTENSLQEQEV

[3] = Hepatic clearance in rat liver microsomes; type: ADME
Outline: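 Predicted hepatic clearance calculated from intrinsic clearance in rat liver microsomes.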

[4] = Clearance in Sprague-Dawley rat at 1 mg/kg, iv administered as single dose; type: ADME, organism-based; design: dose 1 mg/kg, route intravenous; conditions: in vivo
Outline: (§2)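 Sprague–Dawley rats received a single iv dose of 1 mg/kg, with clearance measured, or an oral dose of 3 mg/kg, with bioavailability (F) measured.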

[5] = Oral bioavailability in Sprague-Dawley rat at 3 mg/kg; type: ADME, organism-based; conditions: in vivo; outline: as §2
[6] = biological target: T3, G-protein coupled receptor 39 (Homo sapiens) (UniProt O43194); assay: Agonist activity at human GPR39 expressed in HEK293 cells in presence of sub-EC50 dose of zinc chloride by IP1 assay; type: functional, cell-based
T3 sequence (whole entry): T1 sequence (O43194 whole entry)

Protein Gpr39 = biological target: T4, Protein Gpr39 (Rattus norvegicus, UniProt A6QR73); assay: Agonist activity at rat GPR39 expressed in HEK293 cells by IP1 assay; type: functional, cell-based; outline: as §1
T4 sequence (A6QR73 whole entry): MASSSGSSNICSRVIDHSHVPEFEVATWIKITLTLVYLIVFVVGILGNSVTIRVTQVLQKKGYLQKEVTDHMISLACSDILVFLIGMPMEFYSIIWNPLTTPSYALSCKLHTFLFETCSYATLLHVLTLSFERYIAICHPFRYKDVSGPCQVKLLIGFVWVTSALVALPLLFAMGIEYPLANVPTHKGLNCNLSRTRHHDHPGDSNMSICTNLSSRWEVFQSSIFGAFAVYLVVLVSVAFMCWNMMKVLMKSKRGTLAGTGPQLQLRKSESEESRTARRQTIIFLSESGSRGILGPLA

[7] = biological target: T1, G-protein coupled receptor 39; assay: Agonist activity at human GPR39 expressed in HEK293 cells by cAMP assay; type: functional, cell-based
Outline: (§3)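 cAMP accumulation (Gαs signalling) in HEK293 cells overexpressing human GPR39. Dose–response curve run in triplicate, 1–16 replicates. EC50 derived from the curve. Percent efficacy is expressed relative to the cAMP response to 25 μM forskolin.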

[8] = biological target: T3, G-protein coupled receptor 39 (Homo sapiens); assay: Agonist activity at human GPR39 expressed in HEK293 cells by cAMP assay relative to forskolin; type: functional, cell-based; outline: as §3
[9] = Induction of GLP1 secretion in mouse STC1 cells incubated for 2 hrs by fluorescent bead based ELISA method; type: functional, cell-based; conditions: STC-1, 2 h
Outline: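 Mouse enteroendocrine STC-1 cells, which express endogenous GPR39, were assayed for GLP-1 secretion over a dose–response run in triplicate. Maximal activity is expressed as fold increase in GLP-1 over the DMSO control.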

[10] = Protection against cytokine-induced cell death in rat INS-1E cells assessed as caspase 3/7 activity; type: functional, cell-based
Outline: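 Rat insulinoma INS-1E cells (beta-cell phenotype) were treated with cytokines to induce cell death. Caspase 3/7 activity was the read-out. Dose–response run in triplicate.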

With `CNc1nc(Nc2ccc(N(C)C(C)=O)cc2)cc(-c2ccccn2)n1` the EC50 [1] was 1180 nM and the EC50 [2] was 2610 nM.

Work on `CNc1nc(NCc2ccc(S(C)(=O)=O)cc2)cc(-c2ccccn2)n1` yielded a CLhep predicted [3] of 34.1 mL/min/kg, an EC50 [1] of 36 nM and an EC50 [2] of 185 nM. The clearance [4] was 18 mL/min/kg and the bioavailability [5] was 45%.

In the case of `CN(C)c1nc(NCC2CC2)cc(-c2ccccn2)n1`, the EC50 [1] is reported as over 25000 nM and the EC50 [2] is reported as 6720 nM.

With `CNc1nc(NCC2CCCCC2)cc(-c2ccccn2)n1` the EC50 [1] was 11 nM and the EC50 [2] was 10 nM.

For `O=S(=O)(NC[C@H]1CC[C@H](CNc2cc(-c3ccccn3)nc(NCC3CC3)n2)CC1)c1ccc(F)cc1`, the Activity [6] was “Active”.

Molecule `CNc1nc(NCC2CC2)cc(-c2ccccn2)n1` has an EC50 [1] of 164 nM and an EC50 [2] of 115 nM.

With `CNc1nc(NCc2ccc(OC(F)(F)F)cc2)cc(-c2ccccn2)n1` the CLhep predicted [3] was over 52.3 mL/min/kg, the EC50 [1] was 13 nM and the EC50 [2] was 7 nM.

`CNC(=O)c1ccc(CNc2cc(-c3ccccn3)nc(NC)n2)cc1` showed a CLhep predicted [3] of 31.9 mL/min/kg, an EC50 [1] of 30 nM and an EC50 [2] of 8 nM.

`CNc1nc(NC2(c3ccc(Cl)cc3)CCC2)cc(-c2ccccn2)n1` showed a CLhep predicted [3] of over 52.3 mL/min/kg, an EC50 [1] of 25 nM and an EC50 [2] of 34 nM.

In the case of `FC(F)(F)Oc1ccc(CNc2nc(NCC3CC3)cc(-c3ccccn3)n2)cc1`, the EC50 [1] is reported as 600 nM and the EC50 [2] is reported as 22 nM.

`[Cl-].[Cl-].[Zn+2]` [ZINC CHLORIDE] showed an EC50 (Protein Gpr39) of 4040 nM, an EC50 [7] of 3600 nM and an Efficacy [8] of 48%.

Work on `CNc1nc(NCc2ccc(NC(C)=O)cc2)cc(-c2ccccn2)n1` yielded a CLhep predicted [3] of 35.9 mL/min/kg, an EC50 [1] of 5 nM and an EC50 [2] of 2 nM. It also gave an EC50 (Protein Gpr39) of 2 nM, an EC50 [7] of 550 nM and an Efficacy [8] of 48%. For the same molecule, the EC50 [9] was 4400 nM and the EC50 [10] was 1200 nM.

`Cc1nc(NCc2ccc(Cl)cc2)cc(-c2ccccn2)n1` gave a CLhep predicted [3] of over 52.3 mL/min/kg, an EC50 [1] of 81 nM and an EC50 [2] of 17 nM.
